ChEMBL document CHEMBL1132961 (J Med Chem, 2000)

Legend:
[1] = Concentration which elicits cytotoxicity in 50% of uninfected human lymphocyte derived CEM cells; assay type: cell-based, CCRF-CEM; conditions: uninfected CCRF-CEM cells, read-out: TC50 (the source's name)
In short: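 Cytotoxicity measured in uninfected human lymphocyte-derived CEM cells by XTT protocol.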

[2] = tested on: Human immunodeficiency virus 1; test: Effective concentration at which 50% of the HIV-IIIB-infected human lymphocyte-derived CEM cells protected from HIV-1 infection; conditions: Human immunodeficiency virus 1, CCRF-CEM
[3] = target: T1, Human immunodeficiency virus type 1 protease (Human immunodeficiency virus 1, UniProt Q72874); test: Activity of potent nonpeptidic inhibitor against protease
In short: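 Incubated with 40 µM His-Lys-Ala-Arg-Val-Leu-(p-NO₂-Phe)-Glu-Ala-Nle-Ser-NH₂ in 1.0% DMSO, pH 6.2 MES buffer (DTT, NaCl, EDTA, PEG 8000) for 60 min at 37 °C, then TFA quench. Substrate and product separated by reverse-phase HPLC, read at 220 nm. % control = conversion with inhibitor / conversion without × 100; IC50 derived.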

[4] = target: T1, Human immunodeficiency virus type 1 protease; test: Tested for binding affinity against HIV protease

Compound	CC50 [1]	EC50 [2]	IC50 [3]	Ki [4]
Cc1cc(SC2=C(O)OC(CCc3ccc(N)cc3)(C(C)C)CC2=O)c(C(C)(C)C)cc1OS(=O)(=O)c1cccnc1 (centres undefined)	66 µM	2.2 µM	0.0041 µM	
Cc1cc(SC2=C(O)OC(CCc3ccc(O)cc3)(C3CC3)CC2=O)c(C(C)(C)C)cc1NS(=O)(=O)c1ccccc1 (centres undefined)	76 µM	2.4 µM	0.0036 µM	
Cc1cc(SC2=C(O)OC(C)(CCc3ccc(O)cc3)CC2=O)c(C(C)(C)C)cc1NS(=O)(=O)c1ccccc1 (centres undefined)	> 100 µM	5.2 µM	0.0015 µM	
Cc1cc(SC2=C(O)OC(C)(CCc3ccc(O)cc3)CC2=O)c(C(C)(C)C)cc1NS(=O)(=O)c1ccc(C#N)cc1 (centres undefined)	> 100 µM	5 µM	0.0021 µM	
Cc1cc(SC2=C(O)OC(C)(CCc3ccc(O)cc3)CC2=O)c(C(C)(C)C)cc1OS(=O)(=O)c1ccc(F)cc1 (centres undefined)	100 µM	6.3 µM	0.0169 µM	
Cc1cc(SC2=C(O)OC(CCc3ccc(N)cc3)(C(C)C)CC2=O)c(C(C)(C)C)cc1OS(=O)(=O)c1ccc(C#N)cc1 (centres undefined)	53 µM	0.4 µM	0.0013 µM	
CCNS(=O)(=O)Nc1cc(C(C)(C)C)c(SC2=C(O)OC(CCc3ccccc3)(C(C)C)CC2=O)cc1C (centres undefined)	77 µM	1.2 µM	0.0033 µM	
Cc1cc(SC2=C(O)OC(CCc3ccc(N)cc3)(C(C)C)CC2=O)c(C(C)(C)C)cc1OS(=O)(=O)c1cccs1 (centres undefined)	66 µM	6 µM	0.0185 µM	
Cc1cc(SC2=C(O)OC(CCc3ccc(O)cc3)(C3CCCC3)CC2=O)c(C(C)(C)C)cc1NS(=O)(=O)c1ccccc1 (centres undefined)	67 µM	2.5 µM	0.0086 µM	
Cc1cc(SC2=C(O)OC(CCc3ccc(O)cc3)(C(C)C)CC2=O)c(C(C)(C)C)cc1OS(=O)(=O)c1ccccn1 (centres undefined)	84 µM	0.7 µM	0.005 µM	
Cc1cc(SC2=C(O)OC(CCc3ccc(O)cc3)(C(C)C)CC2=O)c(C(C)(C)C)cc1NS(=O)(=O)c1ccc(Cl)cc1 (centres undefined)	66 µM	1.6 µM	0.0053 µM	
Cc1cc(SC2=C(O)OC(CCc3ccc(O)cc3)(C(C)C)CC2=O)c(C(C)(C)C)cc1NS(=O)(=O)c1ccccn1 (centres undefined)	> 100 µM	4.1 µM	0.0026 µM	
Cc1cc(SC2=C(O)OC(C)(CCc3ccc(O)cc3)CC2=O)c(C(C)(C)C)cc1NS(=O)(=O)c1ccc(-c2cccs2)cc1 (centres undefined)	> 100 µM	5.6 µM	0.0063 µM	
Cc1cc(SC2=C(O)OC(CCc3ccccc3)(C(C)C)CC2=O)c(C(C)(C)C)cc1NS(=O)(=O)Cn1ccnc1 (centres undefined)	> 100 µM	4.2 µM	0.0019 µM	
Cc1cc(SC2=C(O)OC(C)(CCc3ccc(O)cc3)CC2=O)c(C(C)(C)C)cc1NS(=O)(=O)c1ccc(F)cc1 (centres undefined)	93 µM	5.6 µM	0.0037 µM	
Cc1cc(SC2=C(O)OC(CCc3ccc(O)cc3)(C3CCCCC3)CC2=O)c(C(C)(C)C)cc1OS(=O)(=O)c1ccc(C#N)cc1 (centres undefined)	29 µM	2.6 µM	0.021 µM	
Cc1cc(SC2=C(O)OC(C)(CCc3ccc(O)cc3)CC2=O)c(C(C)(C)C)cc1NS(=O)(=O)Cn1ccnc1 (centres undefined)	> 100 µM	58 µM	0.0019 µM	
Cc1cc(SC2=C(O)OC(CCc3ccc(O)cc3)(C(C)C)CC2=O)c(C(C)(C)C)cc1NS(=O)(=O)c1ccc(F)cc1 (centres undefined)	66 µM	1.8 µM	0.0041 µM	
Cc1cc(SC2=C(O)OC(CCc3ccccc3)(C(C)C)CC2=O)c(C(C)(C)C)cc1O (centres undefined)	66 µM	1.8 µM		0.0011 µM
Cc1cc(SC2=C(O)OC(CCc3ccc(O)cc3)(C(C)C)CC2=O)c(C(C)(C)C)cc1NS(=O)(=O)c1ccc(C(F)(F)F)cc1 (centres undefined)	66 µM	1.1 µM	0.0183 µM	
CCNS(=O)(=O)Nc1cc(C(C)(C)C)c(SC2=C(O)OC(CCc3ccc(O)cc3)(C(C)C)CC2=O)cc1C (centres undefined)	> 100 µM	3.3 µM	0.0017 µM	
Cc1cc(SC2=C(O)OC(C)(CCc3ccc(O)cc3)CC2=O)c(C(C)(C)C)cc1OS(=O)(=O)c1ccccc1 (centres undefined)	82 µM	12 µM	0.0098 µM	
Cc1cc(SC2=C(O)O[C@](CCc3ccc(O)cc3)(C(C)C)CC2=O)c(C(C)(C)C)cc1NS(=O)(=O)c1ccc(C(F)(F)F)cn1	66 µM	1.8 µM		0.00039 µM
Cc1cc(SC2=C(O)OC(CCc3ccccc3)(C(C)C)CC2=O)c(C(C)(C)C)cc1NS(=O)(=O)c1cccc(C#N)c1 (centres undefined)	66 µM	1.5 µM		0.0014 µM
Cc1cc(SC2=C(O)OC(C)(CCc3ccc(O)cc3)CC2=O)c(C(C)(C)C)cc1NS(=O)(=O)c1ccc(C(F)(F)F)cc1 (centres undefined)	79 µM	3.5 µM	0.0123 µM	
Cc1cc(SC2=C(O)OC(CCc3ccccc3)(C(C)C)CC2=O)c(C(C)(C)C)cc1N (centres undefined)	69 µM	1.9 µM	0.0036 µM	

Compound	CC50 [1]	EC50 [2]	IC50 [3]	Ki [4]
CCNS(=O)(=O)Oc1cc(C(C)(C)C)c(SC2=C(O)OC(CCc3ccc(N)cc3)(C(C)C)CC2=O)cc1C (centres undefined)	83 µM	0.7 µM		
Cc1cc(SC2=C(O)OC(CCc3ccc(N)cc3)(C(C)C)CC2=O)c(C(C)(C)C)cc1OS(=O)(=O)N(C)C (centres undefined)	64 µM	0.8 µM		
Cc1cc(SC2=C(O)OC(CCc3ccc(O)cc3)(C(C)C)CC2=O)c(C(C)(C)C)cc1OS(=O)(=O)N(C)C (centres undefined)	70 µM			
Cc1cc(SC2=C(O)O[C@@](CCc3ccc(O)cc3)(C(C)C)CC2=O)c(C(C)(C)C)cc1NS(=O)(=O)c1ccc(C(F)(F)F)cn1	66 µM	18 µM		0.00954 µM
Cc1cc(SC2=C(O)O[C@@](CCc3ccccc3)(C(C)C)CC2=O)c(C(C)(C)C)cc1NS(=O)(=O)c1ccc(C(F)(F)F)cn1	66 µM	5.9 µM		0.0064 µM
Cc1cc(SC2=C(O)OC(CCc3ccccc3)(C(C)C)CC2=O)c(C(C)(C)C)cc1NS(=O)(=O)c1cccs1 (centres undefined)	61 µM	2.1 µM	0.0036 µM	
Cc1cc(SC2=C(O)OC(CCc3ccc(O)cc3)(C(C)C)CC2=O)c(C(C)(C)C)cc1NS(C)(=O)=O (centres undefined)	> 100 µM	5.3 µM	0.004 µM	
Cc1cc(SC2=C(O)OC(CCc3ccccc3)(C(C)C)CC2=O)c(C(C)(C)C)cc1NS(=O)(=O)c1cccnc1 (centres undefined)	76 µM	1.6 µM	0.0035 µM	
Cc1cc(SC2=C(O)OC(CCc3ccc(O)cc3)(C(C)C)CC2=O)c(C(C)(C)C)cc1OS(=O)(=O)c1ccccc1 (centres undefined)	66 µM	1.6 µM	0.0104 µM	
Cc1cc(SC2=C(O)OC(CCc3ccc(O)cc3)(C(C)C)CC2=O)c(C(C)(C)C)cc1NS(=O)(=O)c1cccc(C#N)c1 (centres undefined)	> 100 µM	5.3 µM		0.00021 µM
Cc1cc(SC2=C(O)OC(C)(CCc3ccc(O)cc3)CC2=O)c(C(C)(C)C)cc1NS(C)(=O)=O (centres undefined)	> 100 µM	19 µM	0.0097 µM	
Cc1cc(SC2=C(O)OC(CCc3ccc(O)cc3)(C(C)C)CC2=O)c(C(C)(C)C)cc1OS(=O)(=O)c1ccc(F)cc1 (centres undefined)	66 µM	0.8 µM	0.0096 µM	
Cc1cc(SC2=C(O)OC(CCc3ccccc3)(C(C)C)CC2=O)c(C(C)(C)C)cc1OS(=O)(=O)c1cccnc1 (centres undefined)	65 µM	4.6 µM	0.014 µM	
Cc1cc(SC2=C(O)OC(CCc3ccccc3)(C(C)C)CC2=O)c(C(C)(C)C)cc1OS(=O)(=O)c1ccc(C#N)cc1 (centres undefined)	25 µM	1.1 µM		0.0007 µM
Cc1cc(SC2=C(O)OC(CCc3ccccc3)(C(C)C)CC2=O)c(C(C)(C)C)cc1OS(=O)(=O)c1ccccn1 (centres undefined)	65 µM	1.4 µM	0.0067 µM	
Cc1cc(SC2=C(O)OC(C)(CCc3ccc(O)cc3)CC2=O)c(C(C)(C)C)cc1NS(=O)(=O)c1ccc(Cl)cc1 (centres undefined)	71 µM	3.9 µM	0.0035 µM	
Cc1cc(SC2=C(O)OC(CCc3ccc(O)cc3)(C(C)C)CC2=O)c(C(C)(C)C)cc1NS(=O)(=O)N(C)C (centres undefined)	> 100 µM	1.7 µM	0.0036 µM	
Cc1cc(SC2=C(O)OC(CCc3ccc(O)cc3)(C(C)C)CC2=O)c(C(C)(C)C)cc1NS(=O)(=O)c1cccs1 (centres undefined)	> 100 µM	1.8 µM	0.0087 µM	
Cc1cc(SC2=C(O)OC(CCc3ccccc3)(C(C)C)CC2=O)c(C(C)(C)C)cc1OS(=O)(=O)Cn1ccnc1 (centres undefined)	66 µM	1.1 µM	0.003 µM	
Cc1cc(SC2=C(O)OC(CCc3ccc(O)cc3)(C(C)C)CC2=O)c(C(C)(C)C)cc1NS(=O)(=O)c1cccnc1 (centres undefined)	> 100 µM	5.8 µM	0.0026 µM	
Cc1cc(SC2=C(O)OC(CCc3ccc(O)cc3)(C3CCCCC3)CC2=O)c(C(C)(C)C)cc1OS(=O)(=O)c1ccccc1 (centres undefined)	59 µM	> 59 µM	0.131 µM	
Cc1cc(SC2=C(O)OC(CCc3ccc(O)cc3)(C3CCCCC3)CC2=O)c(C(C)(C)C)cc1OS(=O)(=O)c1ccc(F)cc1 (centres undefined)	66 µM	9.5 µM	0.029 µM	
Cc1cc(SC2=C(O)OC(C)(CCc3ccc(O)cc3)CC2=O)c(C(C)(C)C)cc1N (centres undefined)	> 100 µM	3.7 µM	0.013 µM	
Cc1cc(SC2=C(O)OC(CCc3ccc(O)cc3)(C(C)C)CC2=O)c(C(C)(C)C)cc1N (centres undefined)	92 µM	1 µM		
CCNS(=O)(=O)Oc1cc(C(C)(C)C)c(SC2=C(O)OC(CCc3ccc(O)cc3)(C(C)C)CC2=O)cc1C (centres undefined)	> 100 µM	1 µM		
CC(=O)Nc1ccc(S(=O)(=O)Nc2cc(C(C)(C)C)c(SC3=C(O)OC(C)(CCc4ccc(O)cc4)CC3=O)cc2C)cc1 (centres undefined)	> 100 µM	55 µM		
